Experimental data as given in ChEMBL document CHEMBL4765360, “Design, synthesis and biological evaluation of novel potent STAT3 inhibitors based on BBI608 for cancer therapy” (Eur J Med Chem, 2020).
Calls of active or inactive are those of the source. The calls are words filed in the database; no cut-off is given here.

Columns and labels:
MDA-MB-231 = assay: Induction of cell cycle arrest in human MDA-MB-231 cells assessed as G0/G1 phase accumulation at 4 uM incubated for 24 hrs by PI staining based flow cytometry analysis (reference value: 57.99 %); format: functional
[1] = molecular target: Signal transducer and activator of transcription 3 (Homo sapiens, UniProt P40763); assay: Inhibition of STAT3 in human MDA-MB-231 cells assessed as reduction in STAT3 Y705 phosphorylation in cytoplasm at 3 uM incubated for 24 hrs by immunofluorescence staining based fluorescence microscopy; format: subcellular
Method in brief: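 MDA-MB-231 cells at 1×10^4 per dish, adhered overnight, then exposed to 3.0 µM for 24 h. Fixed in 4% paraformaldehyde and permeabilized with 0.5% Triton X-100. Blocked in 5% BSA for 1 h. Anti-p-STAT3 primary overnight at 4 °C, then Alexa Fluor 546 anti-rabbit for 1 h at RT. Hoechst nuclear stain; imaged by fluorescence microscopy.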

Signal transducer and activator of transcription 3, sequence (P40763 whole entry): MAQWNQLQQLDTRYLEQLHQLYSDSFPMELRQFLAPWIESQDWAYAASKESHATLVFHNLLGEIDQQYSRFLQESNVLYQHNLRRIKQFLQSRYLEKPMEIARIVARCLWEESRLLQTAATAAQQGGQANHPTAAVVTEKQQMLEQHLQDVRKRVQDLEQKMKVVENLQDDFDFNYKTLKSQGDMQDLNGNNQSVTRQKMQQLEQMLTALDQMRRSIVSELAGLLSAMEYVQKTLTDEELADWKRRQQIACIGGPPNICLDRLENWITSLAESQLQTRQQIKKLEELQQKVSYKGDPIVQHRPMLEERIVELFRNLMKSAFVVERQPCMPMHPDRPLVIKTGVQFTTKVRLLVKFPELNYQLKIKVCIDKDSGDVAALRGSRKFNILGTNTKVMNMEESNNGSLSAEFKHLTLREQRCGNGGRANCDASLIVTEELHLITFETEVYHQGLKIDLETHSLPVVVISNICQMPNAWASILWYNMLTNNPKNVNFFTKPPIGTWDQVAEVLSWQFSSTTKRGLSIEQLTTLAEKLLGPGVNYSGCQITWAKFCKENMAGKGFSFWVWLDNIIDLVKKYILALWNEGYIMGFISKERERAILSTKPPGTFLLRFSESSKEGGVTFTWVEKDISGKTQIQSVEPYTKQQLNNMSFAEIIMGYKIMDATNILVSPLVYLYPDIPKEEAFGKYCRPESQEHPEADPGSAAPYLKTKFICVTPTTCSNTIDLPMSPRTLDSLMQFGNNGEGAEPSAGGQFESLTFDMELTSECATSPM

inhibition [1]: Active
Compound: COc1ccc(NC2=CC(=O)c3cc(C(C)=O)oc3C2=O)cc1
Activity (MDA-MB-231): 35.39%
